MT stabilizer: microtubule stabilization, imaging screen. HeLa tubulin immunostaining HCS, 24 h; share of cells brighter than vehicle mean+2SD. % tubulin-high responders, % at 10 µM. 200,000 tested, 0.83% active. AID 2205;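 active = plate Z-score above 3 for both tubulin-high and condensed-nucleus cell shares, with cell loss under 80%, at 10 µM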;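 note: anti alpha tubulin signal scored within the nucleus-defined area of each cell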
DTT redox prof: compounds producing H2O2 with reducing agent – biochemical, NIH compound library profiling, artefact control for MLSCN library redox annotation, primary screen. DTT-dependent redox cycling H2O2, phenol red/HRP absorbance; 100% = 100 µM peroxide control, 0% = buffer. AID 878. 200,000 tested, 0.03% active. activation, % at 10 µM;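 active = activation of at least 50% relative to the plate's high and low controls in the primary single-dose screen; inactive = activation below 50%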;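 note: compound incubated with DTT at 0.8 mM final as the reducing agent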
Cl transport mod: modulates chloride dependent transport by human KCC2. B-score of Tl+ flux slope (higher = more flux/activation; lower = inhibition) at 10 µM. KCC2 cells, thallium flux FluoZin-2 fluorescence. AID 1456. 190,000 tested, 2.2% active. Q9H2X9;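 active = thallium flux slope and its plate-corrected score both differing from the plate sample mean at a set confidence after two filtering rounds, in either direction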;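 note: slope of fluorescence scaled to starting intensity during 10 to 20 s after thallium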
ROMK primary: modulators of human ROMK potassium channel; P48048; Tet-inducible ROMK, thallium flux fluorescence; actives lie on both sides; AID 1918; 130,000 tested, 2% active; B-score at 10 µM;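 active = signal ratio slope over the read window, or its plate-corrected B-score, at least 3 SD from the plate mean, either direction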;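 note: B-score of the F/F0 ratio slope over 7 to 12 s after thallium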
Target sequence (P48048 whole entry, looked up): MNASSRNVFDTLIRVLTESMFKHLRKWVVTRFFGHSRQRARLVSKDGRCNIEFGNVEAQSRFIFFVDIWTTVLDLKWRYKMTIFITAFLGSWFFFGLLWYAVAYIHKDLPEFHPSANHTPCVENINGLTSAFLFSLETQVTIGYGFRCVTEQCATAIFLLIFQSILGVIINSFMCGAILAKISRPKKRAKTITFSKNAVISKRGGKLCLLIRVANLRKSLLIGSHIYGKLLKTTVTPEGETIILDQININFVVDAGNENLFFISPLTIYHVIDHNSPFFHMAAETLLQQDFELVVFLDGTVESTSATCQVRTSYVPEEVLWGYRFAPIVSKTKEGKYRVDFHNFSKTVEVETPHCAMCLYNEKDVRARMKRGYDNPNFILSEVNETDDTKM
b-catenin transl: modulators of beta-catenin nuclear translocation; 190,000 tested, 0.3% active; HeLa beta-catenin nuclear translocation, immunofluorescence imaging; nuclear translocation activity, % at 5 µM;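 active = nuclear translocation activity above 50% at 5 µM, with a well cell count of 50 or more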;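 note: per-cell ratio of nuclear to cytoplasmic median beta-catenin stain intensity; plate controls were DMSO negative control for no effect and GSK-3 inhibitor IX positive control for full effect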
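test system = HeLa cells, endogenous beta-catenin | dosing = single 5 µM dose plus 0.02–20 µM confirmation series | times = compound treatment 24 h, 37°C, 5% CO2 | technique = beta-catenin immunofluorescence imaging with DAPI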
* hit, by the source's call; ? = inconclusive; . = not tested or not shown. Sampled rows, rich in hits. Any-hit rate of the full collection: about 3.7%.

SMILES	MT stabilizer	DTT redox prof	Cl transport mod	ROMK primary	b-catenin transl
CC(=O)c1cc(C#N)c(N2CCCC2)nc1C	4	0	1.1	0.077	6
Cn1c(N)c(C(=O)CSc2nc3ccccc3c(=O)n2Cc2ccccc2)c(=O)n(C)c1=O	.	.	2.4	.	0
Nc1cccc(CCc2nc3cc4ccccc4cc3[nH]2)c1	18	0	-0.78	0.28	81*
CCN(CC)c1ccc(NC(=O)c2ccc(=O)[nH]c2)cc1S(=O)(=O)Nc1ccccc1OC	28*	0	0.15	2.4	2
Cc1cccc(C(=O)Nc2nc(C)c(C(=O)Nc3ccc4c(c3)CCC4)s2)c1	43*	-5	-0.18	.	.
CCOC(=O)Nc1ccc2c(c1)N(C(=O)OC)c1ccccc1CC2	34*	1	2.4	.	16
O=C(CNc1ccccc1)N/N=C/c1c[nH]c2ccccc12	16*	0	-0.39	0.074	19
CCC(c1nnnn1C1CCCC1)N(Cc1cccs1)Cc1cc2cc(C)ccc2[nH]c1=O (configuration not stated)	36*	2	-0.89	.	91*
Fc1ccccc1/C=N/NC(=S)Nc1ccc(Cl)cc1Cl	17*	-1	15*	.	?
COc1ccc(N2CCN(C(c3cccc(OC)c3OC)c3nnnn3C3CCCC3)CC2)cc1 (configuration not stated)	3	0	-0.5	.	-2
CCOC(=O)Nc1csnn1	.	.	-0.5	.	-2
O=C(CC1NC(=S)NC1=O)c1ccc(Cl)cc1 (configuration not stated)	.	.	0.66	-0.16	1
O=S(=O)(c1ccc(N2CCOCC2)nc1)N(Cc1ccccn1)Cc1ccccn1	.	.	-0.3	.	-1
COc1ccc(C2CC(C)(c3ccc(OC)cc3OC)Nc3ccccc3N2)c(OC)c1 (configuration not stated)	13	0	-0.014	.	27
CC(=O)Nc1ccc2sccc2c1	4	0	0.87	0.7	2
O=C(Nc1ccccc1Cc1ccccc1)c1ccccc1NS(=O)(=O)c1ccc(Cl)s1	4	0	-3.5*	-3.5*	0
CC12CC3CC(C)(C1)CC(C(=O)NC(=S)N1CCCCC1)(C3)C2	2	1	10*	-1.2	0
COC(=O)c1ccc2c(c1)C(C)(C)C(/C=C/c1ccccc1O)=[N+]2C	53*	-3	-1.3	.	1
CC1CCCN(C(=O)CN2CCC(c3nc4ccc(Cl)cc4[nH]3)CC2)C1 (configuration not stated)	.	.	-0.18	.	0
CCCCOC(=O)CSC1=C(C#N)C(c2ccc3c(c2)OCO3)CC(=O)N1 (configuration not stated)	9	-1	-0.58	-0.84	-7
CC(C)c1nc(SCC(=O)Nc2ccc3c(c2)OCCO3)c2c(=O)n(C)c(=O)n(C)c2n1	22*	0	0.022	.	2
CCOC(=O)C1CCCN(C(=S)Nc2cc(C)cc(C)c2)C1 (configuration not stated)	2	0	0.51	-0.075	-4
COCCCN=C1NN=C(c2cc(C)n(Cc3ccccc3Cl)c2C)CS1	15*	0	1.2	0.27	76*
N#CC(C(=O)OC1CCCCC1)c1nc2ccccc2nc1N1CCCCC1 (configuration not stated)	6	2	-0.36	-0.69	2
Cc1ccccc1OCC(=O)N(Cc1nc(-c2ccccc2)no1)C(C)C	3	4	0.26	.	.
SMILES	MT stabilizer	DTT redox prof	Cl transport mod	ROMK primary	b-catenin transl
CCCc1nc2ccccc2n1Cc1ccccc1OC	3	-1	.	.	0
COc1ccc2[nH]c3c(N4CCN(Cc5ccc6c(c5)OCO6)CC4)ncnc3c2c1	21*	0	-1.2	-1.4	4
O=C(/C=C\c1ccco1)Nc1cc([N+](=O)[O-])ccc1F	4	0	0.19	.	56*
C=CCN(CC=C)C(=S)NC(=O)c1ccc(-c2ccccc2)cc1	2	0	31*	10*	.
COc1ccc(CCNC(=O)C(=O)NN=C2CCCCCCC2)cc1OC	.	.	0.42	.	0
COc1ccc(C2C=C(c3ccc(C)c(C)c3)Nc3ncnn32)c(OC)c1OC (configuration not stated)	23*	-1	.	.	.
O=C(NCC(c1cccs1)N1CCOCC1)c1ccc(Br)o1 (configuration not stated)	22*	0	0.13	-0.77	1
Oc1ccc(C(c2nnnn2CCc2ccccc2)N2CCN(c3nc4ccccc4s3)CC2)cc1 (configuration not stated)	.	.	0.022	.	0
CCN=C1S/C(=C\c2ccc(OCC)c(OC)c2)C(=O)N1CC	4	0	-0.02	.	14
Cn1cnnc1SCC(=O)NCc1ccccc1	3	-1	-0.67	-0.19	-8
S=c1nc(-c2ccccc2)[nH]c2ccccc12	7	0	40*	7.3*	-3
O=C(CSc1nnnn1-c1ccccc1F)Nc1nc2ccccc2s1	2	0	-1.3	0.26	0
Cc1ccc(NNC(=O)c2cc(C(C)(C)C)nn2Cc2ccccc2)cc1	.	.	-1.2	.	7
Cc1nc(NC(=O)/C=C/c2ccco2)sc1C	16*	-1	2	1.8	-3
CC12CCC(C(=O)N(CSC(=S)N/N=C\c3ccccc3)C1=O)C2(C)C (configuration not stated)	2	4	23*	.	.
Cc1ccc(N2C(=O)SC(Cc3ccccc3)C2=O)cc1 (configuration not stated)	.	.	-0.41	.	0
COc1ccccc1OCCCOc1c(C)cc(C)cc1Br	3	0	0.15	.	-2
Cc1c(/C=N/NC(=O)COc2ccccc2[N+](=O)[O-])c2ccccc2n1C	3	1	-0.64	-0.1	3
CCC1(C(=O)O)NC(c2cc(OC)ccc2O)C2C(=O)N(Cc3ccccc3)C(=O)C21 (configuration not stated)	4	-1	-0.68	.	.
CC(=O)CC(=O)Nc1ncccn1	4	-1	-1.8	-0.96	-3
CCc1ccc(C(=O)NNC(=S)Nc2ccc(S(N)(=O)=O)cc2)s1	4	-1	0.41	-0.14	0
Cc1c(C#N)c(NC(=O)CCl)n(Cc2ccccc2)c1C	11*	0	0.16	0.61	3
O=C(/C=C/c1ccco1)Nc1nnc(-c2ccco2)s1	8.2*	-1	0.88	2	12
CC(C)CCN(N=O)[C@@H](Cc1ccccc1)CN(N=O)[C@@H](Cc1ccccc1)CN(C)N=O	2	-1	-4.1*	.	-2
Cc1cc(C)c2nc3sc(C(=O)N4CCOCC4)c(N)c3cc2c1	.	.	-1.4	.	72*
CSc1ccc(NC(=O)N2CC=C(n3c(=O)[nH]c4ccccc43)CC2)cc1	31*	1	-1	1.8	-2
CCC(=O)c1ccc(N2CCN(C(=O)COc3ccc(F)cc3)CC2)c(F)c1	3	-1	.	-1.8	2
COc1ccc(OC)c(-c2csc(NC(=O)C3COc4ccccc4O3)n2)c1 (configuration not stated)	2	-2	-0.019	-0.022	0
COc1ccc2cc(C(N)=O)/c(=N/NC(=O)c3ccco3)oc2c1	2	0	-0.16	-0.028	-2
O=C(NNC(=O)c1cccnc1SCc1cccc([N+](=O)[O-])c1)c1ccc(F)cc1	3	0	0.62	0.11	-2
